Data on 2 molecules can be found in ChEMBL document CHEMBL4190282, “The Conjugated Double Bond of Coniferyl Aldehyde Is Essential for Heat Shock Factor 1 Mediated Cytotoprotection” (J Nat Prod, 2017).

For one series, the system named is MEF. In words: Cytoprotective activity against paclitaxel-induced PARP cleavage in HSF1 deficient MEF at 3 uM pretreated for 1 hr followed by paclitaxel addition measured after 24 hrs by immunoblotting analysis. The format is functional, cell-based. The settings on record: Mus musculus. An outline of the steps: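 HSF1+/+ or HSF1−/− MEFs in DMEM with heat-inactivated 10% FBS, nonessential amino acids, glutamine, HEPES, 37 °C, 5% CO2. 1 h pretreatment at 3 μM, then 0.5 μM paclitaxel or 20 μM cisplatin for 24 h, or 10 Gy 137Cs γ-rays (3.81 Gy/min) for 48 h. Cleaved PARP and caspase-3 immunoblotted; bands normalized to loading control, fold-change vs negative control, ≥3 independent experiments.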
In general terms: Immunoblotting shows a protein as a band on a membrane.

The subject of series [1] is L132. In words: Cytoprotective activity against paclitaxel-induced PARP cleavage in human L-132 cells at 3 uM pretreated for 1 hr followed by paclitaxel addition measured after 24 hrs by immunoblotting analysis. The format is functional, cell-based. An outline of the steps:
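Human embryonic lung L132 cells in RPMI with 10% FBS. 1 h pretreatment at 3 μM, then 0.5 μM paclitaxel or 20 μM cisplatin for 24 h, or 10 Gy 137Cs γ-rays (3.81 Gy/min) for 48 h. Cleaved PARP and caspase-3 immunoblotted (ECL); bands normalized to loading control, fold-change vs negative control, ≥3 independent experiments.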

Series [2] deals with L132. Briefly: Cytotoxicity against human L-132 cells assessed as reduction in cell viability up to 20 uM after 24 hrs by MTT assay. The format is cell-based. The following applies: l132, 24 h. The essentials:
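L132 cells treated 24 h at indicated doses up to 20 μM. MTT (5 mg/mL in PBS) 4 h at 37 °C, formazan dissolved in DMSO, absorbance at 540 nm converted to cell number via calibration curve. Celastrol positive control.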
Background: Tetrazolium assays rely on reduction of a dye to a coloured formazan, in cell work by metabolically active cells.

For series [3], the target named is T1, Heat shock factor protein 1 (Homo sapiens) (UniProt Q00613).
T1 sequence (whole entry): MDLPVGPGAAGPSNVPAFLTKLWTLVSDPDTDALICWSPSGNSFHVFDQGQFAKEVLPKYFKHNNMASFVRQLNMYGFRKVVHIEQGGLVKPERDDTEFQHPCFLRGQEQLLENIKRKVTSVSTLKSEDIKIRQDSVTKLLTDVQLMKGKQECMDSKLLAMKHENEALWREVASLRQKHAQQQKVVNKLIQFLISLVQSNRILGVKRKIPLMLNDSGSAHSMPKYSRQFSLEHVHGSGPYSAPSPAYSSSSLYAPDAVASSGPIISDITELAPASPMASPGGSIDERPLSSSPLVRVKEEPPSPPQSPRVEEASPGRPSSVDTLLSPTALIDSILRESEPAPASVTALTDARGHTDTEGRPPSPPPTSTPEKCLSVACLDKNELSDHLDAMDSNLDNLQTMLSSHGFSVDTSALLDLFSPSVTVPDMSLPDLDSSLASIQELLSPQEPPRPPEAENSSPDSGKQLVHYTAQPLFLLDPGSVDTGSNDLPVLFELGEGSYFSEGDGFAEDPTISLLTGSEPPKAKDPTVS
In words: Activation of HSF1 in human L132 cells assessed as increase in HSP27 protein levels at 3 uM by immunoblotting analysis. The format is cell-based. The following applies: TDE = time-dependent effect. The essentials: (§1)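 L132 cells treated at 3 μM for 12 h, or at various doses for 12 h, or at 3 μM over a time course. Lysates resolved by SDS-PAGE, blotted to nitrocellulose, milk-blocked, primary antibodies 18 h at 4 °C, ECL detection. HSP27, HSP70 and Ser326-phospho-HSF1 bands normalized to loading control; ≥3 independent experiments; celastrol 1 μM positive control.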

In series [4] the target is T1, Heat shock factor protein 1 (Homo sapiens). In words: Activation of HSF1 in human L132 cells assessed as increase in HSP70 protein levels at 1 to 3 uM after 12 hrs by immunoblotting analysis. The format is cell-based. The essentials: as §1
The target is the same in series [5]. In words: Activation of HSF1 in human L132 cells assessed as increase in HSP27 protein levels after 12 hrs by immunoblotting analysis. The format is cell-based. The essentials: as §1

Structures are written as SMILES. Activity calls are given as the source filed them. No cut-off for these calls is given here.

As for `COc1cc(/C=C/CO)ccc1O` [CONIFERYL ALCOHOL], the result in the series on MEF was inactive. Moreover, the result (in the series with L132 [1]; in series [4]) was Active. Further, the Activity entry with L132 [2] is “Non-Toxic”; in series [3] it was “Tde”.

With `COc1cc(/C=C/C=O)ccc1O` [CONIFERYL ALDEHYDE], the result in the series on MEF was inactive. The result (in the series with L132 [1]; in series [4]) was Active. For the same molecule, the Activity entry in the series on L132 [2] was “Non-Toxic”; in series [5], “Dose-dependent effect”.
